Data taken from PubChem BioAssay AID588767 (The Scripps Research Institute Molecular Screening Center, 2011).
Calls of active or inactive are those of the source.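 How the source made its calls: active means inhibition of at least 50% at 0.1 µM compound; inactive means inhibition below 50%.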

Target: Platelet-activating factor acetylhydrolase 2, cytoplasmic (Mus musculus) (UniProt Q8VDG7)
Test: PAFAH2 inhibition in T-cell proteome, late-stage follow-up, selectivity assay for pPAFAH inhibitor project, cell lysate, gel-based competitive ABPP, fluorescence (AID 588767)
Conditions: BW5147 T-cell soluble proteome, FP-Rh, stronger effect = higher value
In short: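 System: endogenous PAFAH2 within BW5147-derived murine T-cell soluble proteome / Input: proteome 1 mg/mL / Buffer or medium: DPBS / Schedule: compound pre-incubation 30 min and probe labelling 30 min, both 37 °C / Measured by: SDS-PAGE separation with in-gel rhodamine fluorescence scanning / Read-out basis: % inhibition from band density relative to DMSO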

Sequence of Platelet-activating factor acetylhydrolase 2, cytoplasmic (Mus musculus) (Q8VDG7 whole entry, looked up): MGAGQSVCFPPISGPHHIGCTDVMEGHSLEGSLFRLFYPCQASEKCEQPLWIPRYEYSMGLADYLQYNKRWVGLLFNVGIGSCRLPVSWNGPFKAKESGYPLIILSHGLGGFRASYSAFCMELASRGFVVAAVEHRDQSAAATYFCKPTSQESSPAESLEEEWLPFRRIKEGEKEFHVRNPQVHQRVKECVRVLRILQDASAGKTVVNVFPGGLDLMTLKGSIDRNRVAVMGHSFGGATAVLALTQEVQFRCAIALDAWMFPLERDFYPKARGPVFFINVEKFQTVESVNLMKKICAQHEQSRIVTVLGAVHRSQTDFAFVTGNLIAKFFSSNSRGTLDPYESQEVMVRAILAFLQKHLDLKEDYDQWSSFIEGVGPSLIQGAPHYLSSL

| inhibition (at 0.1 µM) | inhibition (inhibition, at 1 µM) | inhibition (inhibition, at 10 µM) | SMILES |
| --- | --- | --- | --- |
| 0% (inactive) | 0% | 0% | Cc1cc(N2CCN(C(=O)Oc3ccc(-c4ccccc4)cn3)CC2)c2ccccc2n1 |
| 100% |  |  | COc1ccc2cc(-c3cnn(C(=O)N4CCCC4)n3)ccc2c1 |
